This passage reports IC50 results from ChEMBL document CHEMBL3351601, “2-(4-Chlorobenzyl)-6-arylimidazo[2,1-b][1,3,4]thiadiazoles: synthesis, cytotoxic activity and mechanism of action” (Eur J Med Chem, 2014).

One assay deals with L1210. The assay is described as follows: Cytotoxicity against mouse L1210 cells after 48 hrs by Coulter counting method. It is filed as functional, cell-based. Conditions: L1210, 48 h. In outline:
(§1)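 (5–7.5) × 10⁴ tumour cells per well with test compound. Proliferation ran 48 h for L1210 and 72 h for CEM and HeLa, at 37 °C in humidified CO₂. Cells counted in a Coulter counter. IC50 taken as the concentration that inhibited cell proliferation by 50%.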

A further assay has as its system CCRF-CEM. The assay is described as follows: Cytotoxicity against human CEM cells after 72 hrs by Coulter counting method. It counts as cell-based. In outline:
as §1

The next assay concerns HeLa. Kind of assay: Cytotoxicity against human HeLa cells after 72 hrs by Coulter counting method. It counts as functional, cell-based. In outline: as §1
The test system of a further assay is REH. The assay is described as follows: Cytotoxicity against human REH cells after 48 to 72 hrs. It counts as functional, cell-based. In a few lines: (§2)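 REH and K562 cells at 0.5 × 10⁵ cells/ml, given 0–10 μM compound, with a DMSO vehicle control. Read at 48 and 72 h by trypan blue dye exclusion (cells precultured 24 h before dosing) and by MTT. Three independent experiments, MTT in duplicate.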

The test system of the next assay is K562. The assay is described as follows: Cytotoxicity against human K562 cells after 48 to 72 hrs. It is filed as functional, cell-based. In a few lines:
as §2

pIC50: −log10 of the molar value.

Take `N#CSc1c(-c2ccccc2)nc2sc(Cc3ccc(Cl)cc3)nn12`: the pIC50 in the assay on L1210 is 4.62; in the assay on CCRF-CEM, 4.85; in the assay on HeLa, 4.92.

As to `Clc1ccc(Cc2nn3c(Br)c(-c4ccc(Cl)cc4)nc3s2)cc1`, the pIC50 in the assay on L1210, in the assay on CCRF-CEM and in the assay with HeLa was less than 3.60 in each case.

With `Clc1ccc(Cc2nn3cc(-c4ccccc4)nc3s2)cc1`, the negative-log IC50 (pIC50) in the assay on L1210, in the assay with CCRF-CEM and in the assay with HeLa was less than 3.60 throughout.

Turning to `N[C@@H](Cc1ccc(N(CCCl)CCCl)cc1)C(=O)O` [MELPHALAN], the pIC50 with CCRF-CEM was 5.85.

Consider `COc1ccc(-c2nc3sc(Cc4ccc(Cl)cc4)nn3c2SC#N)cc1`, for which the pIC50 in the assay on L1210 is 4.80; with CCRF-CEM, 5.00; in the assay with HeLa, 5.05.

In the case of `COc1ccc(-c2nc3sc(Cc4ccc(Cl)cc4)nn3c2Br)cc1`, the figures for the pIC50 with L1210, with CCRF-CEM and in the assay with HeLa were 4.20, 4.24 and 4.18, respectively.

In the case of `O=Cc1c(-c2ccc(Cl)cc2Cl)nc2sc(Cc3ccc(Cl)cc3)nn12`, the pIC50 in the assay with L1210 was 4.09; with CCRF-CEM, 4.10; in the assay on HeLa, 4.19.

With `COc1ccc(-c2nc3sc(Cc4ccc(Cl)cc4)nn3c2C=O)cc1`, the negative logarithm of the IC50 (pIC50) in the assay on L1210 is 5.28; with CCRF-CEM it was 5.42; in the assay on HeLa, 5.22.

For `Cc1ccc(-c2nc3sc(Cc4ccc(Cl)cc4)nn3c2Br)cc1`, the pIC50 in the assay with L1210, in the assay with CCRF-CEM and in the assay with HeLa was less than 3.60 in each case.

In the case of `O=[N+]([O-])c1ccc(-c2cn3nc(Cc4ccc(Cl)cc4)sc3n2)cc1`, the negative logarithm of the IC50 (pIC50) is 3.67 in the assay on L1210, less than 3.60 in the assay with CCRF-CEM and less than 3.60 with HeLa.

With `O=c1oc2ccccc2cc1-c1cn2nc(Cc3ccc(Cl)cc3)sc2n1`, the pIC50 with L1210, in the assay with CCRF-CEM and in the assay with HeLa was less than 5.00 throughout.

As to `c1ccc([C@H]2CN3CCSC3=N2)cc1` [LEVAMISOLE], the figures for the negative-log IC50 (pIC50) in the assay on L1210, in the assay with CCRF-CEM and in the assay with HeLa were 3.69, less than 3.60 and 3.60, respectively.

Turning to `Clc1ccc(Cc2nn3c(Br)c(-c4ccc(Br)cc4)nc3s2)cc1`, the pIC50 was less than 3.60 in the assay with L1210, 3.62 with CCRF-CEM and 3.73 in the assay with HeLa.

Turning to `N#CSc1c(-c2ccc(Cl)cc2)nc2sc(Cc3ccc(Cl)cc3)nn12`, the pIC50 in the assay with L1210 was 4.31; in the assay on CCRF-CEM it was 4.52; in the assay with HeLa it was 4.70.

Consider `O=Cc1c(-c2ccc(Br)cc2)nc2sc(Cc3ccc(Cl)cc3)nn12`, for which the values for the negative-log IC50 (pIC50) in the assay on L1210, in the assay on CCRF-CEM and with HeLa were 5.34, 5.40 and 5.38, respectively.

In the case of `Clc1ccc(Cc2nn3c(Br)c(-c4ccc(Cl)cc4Cl)nc3s2)cc1`, the negative-log IC50 (pIC50) in the assay on L1210 is 4.51; in the assay on CCRF-CEM, 3.97; with HeLa, 3.93.

`Cc1ccc(-c2cn3nc(Cc4ccc(Cl)cc4)sc3n2)cc1`: the pIC50 in the assay on L1210, in the assay on CCRF-CEM and with HeLa was less than 3.60 each time.

As to `O=c1oc2ccccc2cc1-c1nc2sc(Cc3ccc(Cl)cc3)nn2c1Br`, the negative-log IC50 (pIC50) in the assay with L1210 was 5.28; in the assay with CCRF-CEM, 5.43; in the assay with HeLa, 5.35.

`COc1ccc(-c2cn3nc(Cc4ccc(Cl)cc4)sc3n2)cc1`: the pIC50 was 4.42 with L1210, less than 3.60 with CCRF-CEM and less than 3.60 in the assay with HeLa.

With `Clc1ccc(Cc2nn3cc(-c4ccc(Cl)cc4Cl)nc3s2)cc1`, the pIC50 in the assay on L1210 is 3.61; in the assay with CCRF-CEM it was less than 3.60; in the assay with HeLa, 3.96.

For `O=[N+]([O-])c1ccc(-c2nc3sc(Cc4ccc(Cl)cc4)nn3c2Br)cc1`, the values for the pIC50 with L1210, in the assay with CCRF-CEM and with HeLa were 4.03, 4.14 and less than 3.60, respectively.

As to `Cc1ccc(-c2nc3sc(Cc4ccc(Cl)cc4)nn3c2SC#N)cc1`, the negative-log IC50 (pIC50) in the assay on L1210 was 4.49; in the assay on CCRF-CEM it was 4.66; with HeLa, 4.66.

For the molecule `N#CSc1c(-c2ccc(Cl)cc2Cl)nc2sc(Cc3ccc(Cl)cc3)nn12`, the pIC50 in the assay with L1210 is 4.31; in the assay on CCRF-CEM, 4.34; in the assay with HeLa, 4.74.

Regarding `N#CSc1c(-c2ccc(F)cc2)nc2sc(Cc3ccc(Cl)cc3)nn12`, the pIC50 in the assay with L1210 was 4.64; in the assay with CCRF-CEM it was 4.62; in the assay with HeLa, 4.70.

Turning to `O=Cc1c(-c2ccc(Cl)cc2)nc2sc(Cc3ccc(Cl)cc3)nn12`, the negative-log IC50 (pIC50) was 4.82 in the assay on L1210, 5.24 with CCRF-CEM and 4.80 in the assay with HeLa.

As to `Clc1ccc(Cc2nn3cc(-c4ccc(Cl)cc4)nc3s2)cc1`, the negative-log IC50 (pIC50) was less than 3.60 with L1210, less than 3.60 with CCRF-CEM and 4.02 in the assay with HeLa.

Turning to `O=Cc1c(-c2ccc(F)cc2)nc2sc(Cc3ccc(Cl)cc3)nn12`, the pIC50 in the assay on L1210 was 4.70; with CCRF-CEM it was 4.77; in the assay on HeLa, 4.70.

For `Clc1ccc(Cc2nn3c(Br)c(-c4ccccc4)nc3s2)cc1`, the pIC50 in the assay on L1210, with CCRF-CEM and in the assay with HeLa was less than 3.60 throughout.

Regarding `N#CSc1c(-c2ccc([N+](=O)[O-])cc2)nc2sc(Cc3ccc(Cl)cc3)nn12`, the values for the pIC50 in the assay with L1210, in the assay with CCRF-CEM and in the assay with HeLa were 4.30, 4.70 and 4.80, respectively.

As to `Fc1ccc(-c2cn3nc(Cc4ccc(Cl)cc4)sc3n2)cc1`, the negative-log IC50 (pIC50) in the assay with L1210, with CCRF-CEM and with HeLa was less than 3.60 each time.

On to `Cc1ccc(-c2nc3sc(Cc4ccc(Cl)cc4)nn3c2C=O)cc1`, for which the pIC50 in the assay with L1210 was 4.64; in the assay with CCRF-CEM it was 4.77; with HeLa, 4.68.

`Clc1ccc(Cc2nn3cc(-c4ccc(Br)cc4)nc3s2)cc1`: the pIC50 in the assay with L1210, in the assay with CCRF-CEM and with HeLa was less than 3.60 each time.

Take `O=Cc1c(-c2ccc([N+](=O)[O-])cc2)nc2sc(Cc3ccc(Cl)cc3)nn12`: the values for the pIC50 in the assay with L1210, in the assay with CCRF-CEM and with HeLa were 4.82, 4.89 and 4.77, respectively.

Turning to `N#CSc1c(-c2ccc(Br)cc2)nc2sc(Cc3ccc(Cl)cc3)nn12`, the figures for the pIC50 in the assay with L1210, in the assay on CCRF-CEM and with HeLa were 4.09, 4.21 and 4.66, respectively.

With `O=Cc1c(-c2ccccc2)nc2sc(Cc3ccc(Cl)cc3)nn12`, the figures for the negative-log IC50 (pIC50) in the assay on L1210, with CCRF-CEM and with HeLa were 4.70, 4.66 and 4.35, respectively.

Consider `Fc1ccc(-c2nc3sc(Cc4ccc(Cl)cc4)nn3c2Br)cc1`, for which the negative-log IC50 (pIC50) in the assay with L1210, with CCRF-CEM and in the assay with HeLa was less than 3.60 each time.

Turning to `N#CSc1c(-c2cc3ccccc3oc2=O)nc2sc(Cc3ccc(Cl)cc3)nn12`, the pIC50 in the assay with L1210 is 5.89; in the assay on CCRF-CEM it was 5.85; in the assay on HeLa, 6.00; in the assay on REH, 5.21; in the assay with K562, 5.51.
